These results are taken from ChEMBL document CHEMBL1131311, “Discovery of a novel, potent, and orally active nonpeptide antagonist of the human luteinizing hormone-releasing hormone (LHRH) receptor” (J Med Chem, 1998).

In the experiment the target is T1, Gonadotropin-releasing hormone receptor (Homo sapiens, UniProt P30968).
T1 sequence (P30968 whole entry): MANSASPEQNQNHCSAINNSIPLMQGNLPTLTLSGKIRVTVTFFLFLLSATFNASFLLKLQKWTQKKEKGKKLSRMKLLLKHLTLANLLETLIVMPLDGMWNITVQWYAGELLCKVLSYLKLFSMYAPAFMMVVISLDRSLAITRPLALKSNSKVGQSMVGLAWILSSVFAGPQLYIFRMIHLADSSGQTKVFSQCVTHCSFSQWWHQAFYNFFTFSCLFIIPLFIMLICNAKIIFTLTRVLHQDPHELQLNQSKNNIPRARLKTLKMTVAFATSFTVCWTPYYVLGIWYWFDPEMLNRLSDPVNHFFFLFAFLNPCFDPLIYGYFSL
Description: The Compound was tested for the concentration to inhibit 50% of [125 I ]leuprorelin binding to the cloned human Leutinizing releasing hormone receptor (LHRH) receptor. Put shortly:
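Membranes from CHO cells stably expressing cloned human LHRH receptor (0.2 mg/mL) incubated with [125I]leuprorelin (0.15 nM) and graded compound in Tris/EDTA/BSA buffer with protease inhibitors, pH 7.5, 60 min at 25 °C. Filtration on PEI-coated glass fiber, gamma counting. Nonspecific binding with 1 µM unlabeled leuprorelin. IC50 from pseudo-Hill fit. Means of ≥3 determinations.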

One may read the IC50 as the midpoint of a concentration-inhibition curve. A high value points to weaker potency in that assay. Compound `CCOC(=O)c1cn(Cc2c(F)cccc2F)c2sc(-c3ccc(N)cc3)c(CN(C)Cc3ccccc3)c2c1=O` showed a concentration for half-maximal inhibition (IC50) of 4 nM.
